High-throughput results as filed in PubChem BioAssay.
NR2E3 ag-1 = agonists of human nuclear receptor NR2E3; inhibition of corepressor binding, % at 4.78 µM; Q9Y5X4; GST-NR2E3/biotin-RetCOR TR-FRET, 1536-well; 320,000 tested, 0.12% active;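 active means percent inhibition above the cutoff of mean plus 3 SD of all tested compounds, set per screening campaign, cut at about 20% in these data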
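System: GST-NR2E3 and biotin-RetCOR proteins; probe or stimulus: 7 nM biotin-RetCOR; doses: compound at 4.8 µM, single dose; schedule: Compound–protein incubation for 5 h at 4 °C; detection: time-resolved FRET; read-out: percent inhibition; controls: biotin wells as high control, 0.6% DMSO wells as low control; format: 1536-well plates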
PG9 binder = binds the HIV-1 gp120 antibody PG9. TR-FRET gp120-PG9 antibody binding. inhibition, % at 6.7 µM. 360,000 tested, 0.43% active. AID 624416; in the data active means inhibition above about 8.5%
PKA-R2B activ = PKA-R2B complex activation | P22694+P31323 | PKA-R2B holoenzyme dissociation, Cy5-IP20 fluorescence polarization; R2B truncated from residue 108, S112A mutant; 0% DMSO only, 100% 113 µM cGMP | activation, % at 11.4 µM | 340,000 tested, 0.079% active | AID 504700;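 active means activation above a cutoff set at the mean over all compounds plus 3 SD, cut at about 18% in these data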;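 further: higher means more holoenzyme dissociation and a rise in polarization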
NR2E3 ag-2 = activates human NR2E3 receptor; 360,000 tested, 0.35% active; inhibition of corepressor binding, % at 3.98 µM; AID 602229; CHO-S Gal4-NCOR/VP16-NR2E3 two-hybrid, luciferase; Q9Y5X4;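 active means inhibition above the mean of all tested compounds plus 3 SD, cut at about 70% in these data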;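 further: higher means lower luciferase signal from less NR2E3 corepressor binding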
PKA-R1A activ = activates the PKA-R1A holoenzyme complex; 340,000 tested, 0.083% active; activation, % at 11.4 µM; P00514+P68181; PKA-R1A dissociation, Cy5-IP20 fluorescence polarization; scaled: DMSO 0%, 113 µM cGMP 100%;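 active means percent activation above the mean of all tested compounds plus 3 SD, cut at about 19% in these data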;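 further: higher means more PKAc released from R1A so a rise in polarization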
NR1D1 modulator = modulators of human Rev-erb alpha DNA binding | Rev-erbα–FITC-DNA binding, fluorescence polarization, 90 min | activity, % at 10 µM | 370,000 tested, 0.79% active;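 active means activity above about 14%, limit read from the data; passing the limit was not always enough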
Target sequence (P20393 whole entry, looked up): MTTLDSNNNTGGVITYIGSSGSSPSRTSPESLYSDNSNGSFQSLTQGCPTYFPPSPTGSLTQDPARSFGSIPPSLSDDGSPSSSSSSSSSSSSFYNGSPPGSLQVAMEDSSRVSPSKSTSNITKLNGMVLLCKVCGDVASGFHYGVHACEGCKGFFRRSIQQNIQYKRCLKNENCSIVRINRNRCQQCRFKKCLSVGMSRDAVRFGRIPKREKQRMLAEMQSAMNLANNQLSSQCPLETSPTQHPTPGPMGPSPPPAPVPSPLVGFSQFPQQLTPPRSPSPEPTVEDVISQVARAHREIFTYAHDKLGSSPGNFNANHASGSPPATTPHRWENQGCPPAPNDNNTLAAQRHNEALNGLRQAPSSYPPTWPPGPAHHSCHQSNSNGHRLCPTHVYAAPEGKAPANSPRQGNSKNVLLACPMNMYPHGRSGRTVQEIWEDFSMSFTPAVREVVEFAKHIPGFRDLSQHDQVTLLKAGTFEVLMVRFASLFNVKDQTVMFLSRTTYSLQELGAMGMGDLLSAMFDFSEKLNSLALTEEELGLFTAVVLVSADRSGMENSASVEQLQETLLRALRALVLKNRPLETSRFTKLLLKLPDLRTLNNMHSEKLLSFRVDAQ
Rev-erbA confirm = Rev-erb alpha (human) modulation, hit confirmation. shares compounds with NR1D1 modulator. Rev-erb alpha FITC-DNA binding, fluorescence polarization, 90 min. activation, % at 25 µM. 3,000 tested, 61% active. AID 1259319;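 active means activation at or above a set limit, or at least 3 SD above the negative control mean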
RORg counter = counter-screen for Rev-erb alpha modulators: RORgamma DNA binding | IC50, µM | purified RORgamma protein-FITC-DNA binding, fluorescence polarization | shares compounds with NR1D1 modulator | AID 1259320 | 910 tested, 8% active;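 active means Compounds whose fitted half-maximal concentration for disrupting protein-DNA binding is below 10 micromolar; the record names Rev-erb in its text, so the target is in doubt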
Large screens that a line does not name were inactive (follow-up assays come after a bar, where shown). Sampled rows, rich in hits. Any-hit rate of the full collection: about 1.6%.

COc1cccc(-n2c(SCC(=O)N3CCc4ccccc43)nnc2-c2c[nH]c3ccccc23)c1	none
COc1ccc(-c2cc(C3CC3)nc(SCC(=O)c3cccs3)c2C#N)cc1	NR1D1 modulator 87.8 | Rev-erbA confirm 109.9 | RORg counter inactive
CC1(Cc2ccccc2OC(F)(F)F)C(=O)Nc2ccc(-c3ccsc3)cc21 (configuration not stated)	NR1D1 modulator 72.5 (no result: NR2E3 ag-1, PKA-R2B activ, PKA-R1A activ) | Rev-erbA confirm 89.6 | RORg counter inactive
COc1ccc(S(=O)(=O)N2CCCCC2)cc1NC(=O)c1cncc(Br)c1	NR1D1 modulator 41 | Rev-erbA confirm 19
COC(=O)[C@]12C[C@H](CC(=O)NCc3ccc(OC)c(OC)c3)C(=O)N(Cc3cccc4ccccc34)C1=C[C@H](C(C)(C)C)O[C@@H]2C	none (no result: NR2E3 ag-1, PG9 binder, PKA-R2B activ, NR2E3 ag-2, PKA-R1A activ)
COc1ccc(-c2cc(C(=O)N(C3CCCCC3)C3CCCCC3)no2)cc1	none (no result: NR2E3 ag-1, PG9 binder, PKA-R2B activ, NR2E3 ag-2, PKA-R1A activ)
COc1ccc(C2/C(=C(/O)c3ccc(F)cc3)C(=O)C(=O)N2CCCN(C)C)cc1 (configuration not stated)	none (no result: NR2E3 ag-1)
C=CCN1C(=O)[C@@H](CC(=O)NCc2cccc3ccccc23)[C@]2(C(=O)OC)CCCCC=C12	none (no result: NR2E3 ag-1, PG9 binder, PKA-R2B activ, NR2E3 ag-2, PKA-R1A activ)
COc1ccc(CN2CCCC(CO)(Cc3ccc(F)cc3)C2)cc1C (configuration not stated)	NR1D1 modulator 12.6 | Rev-erbA confirm inactive
O=S(=O)(c1ccccc1)c1nc(-c2ccccc2)oc1N1CCCC1	NR1D1 modulator 16 | Rev-erbA confirm inactive
O=C(Nc1nc(-c2cc3ccccc3oc2=O)cs1)c1ccc(Br)o1	NR1D1 modulator 54 | Rev-erbA confirm 31
CCOc1ncccc1C(=O)Nc1cc(S(=O)(=O)N2CCCCC2)ccc1Cl	NR1D1 modulator 23 | Rev-erbA confirm 11
Cc1cccc(Nc2nc3c(S(=O)(=O)c4ccccc4)nnn3c3ccccc23)c1	NR1D1 modulator 39 | Rev-erbA confirm inactive
N[C@@H]1[C@@H](O)[C@H](O)[C@@H](CO)O[C@H]1O	none (no result: NR2E3 ag-1, PG9 binder, PKA-R2B activ, NR2E3 ag-2, PKA-R1A activ)
COC(=O)c1cc(Br)c(=O)n(-c2ccccc2OC)c1	none
Cc1nc2ccc(NC(=O)c3ccc(Cl)c(S(=O)(=O)N(C)c4ccccc4)c3)cc2s1	none
CCOc1ccc(-n2c(SCC(=O)N3CCc4ccccc43)nnc2-c2c[nH]c3ccccc23)cc1	NR1D1 modulator 93 | Rev-erbA confirm 24
CCc1cc(-c2cnnn2Cc2ccc3ccccc3c2)ccc1-c1cn(CC(C)C)nn1	none (no result: NR2E3 ag-1)
Cc1sc2ncnc(SCC(=O)N3c4ccccc4Sc4ccc(Cl)cc43)c2c1C	NR1D1 modulator 131.6 | Rev-erbA confirm 17.1
Cc1ccc(NS(=O)(=O)c2ccc(-c3cnc(C4CC4)o3)cc2)cc1	none
O=C(NCC1CCCO1)c1nn2c(C(F)(F)F)cc(-c3cccs3)nc2c1Br (configuration not stated)	NR1D1 modulator 26.2 | Rev-erbA confirm 17.6
Cc1cc(C)cc(C(=O)NC(=S)Nc2ccc(-c3cc4ccccc4oc3=O)cc2)c1	NR1D1 modulator 70 | Rev-erbA confirm 36
CCOC(=O)c1c(NC(=O)CN2C(=O)NC3(CCCCC3C)C2=O)sc(C)c1C (configuration not stated)	none
CCc1cc2c(C)ccc(C)c2nc1SCC(=O)Nc1cc(C)on1	NR1D1 modulator 24 | Rev-erbA confirm inactive
C/C(=N\NC(=O)COc1cccc(C)c1)c1ccc2ccccc2c1O	NR1D1 modulator 217 (no result: NR2E3 ag-1) | Rev-erbA confirm 165 | RORg counter inactive
CCn1c(SCC(=O)c2c[nH]c3ccccc23)nnc1-c1cccs1	NR1D1 modulator 101.6 | Rev-erbA confirm 112.5 | RORg counter inactive
CC(COc1cc(F)cc(F)c1)CN1CCC(C(O)(c2ccccc2)c2ccccc2)CC1 (configuration not stated)	none (no result: NR2E3 ag-1, PG9 binder, PKA-R2B activ, NR2E3 ag-2, PKA-R1A activ)
CCc1cc2cc(C)c(C)cc2nc1SCC(=O)Nc1cc(C)on1	NR1D1 modulator 36 | Rev-erbA confirm inactive
